# Measurements: ChEMBL document CHEMBL4118021, “Studies of TAK1-centered polypharmacology with novel covalent TAK1 inhibitors” (Bioorg Med Chem, 2017)
# Tests used:
# [1] = target: Tyrosine-protein kinase FRK (Homo sapiens) (UniProt P42685); experiment: Inhibition of FRK in human SKCO1 cells at 1 uM after 4 hrs using biotin labeled HEIKLPVK probe by mass-spectrometric analysis relative to control; assay type: cell-based
# [2] = target: DNA-dependent protein kinase catalytic subunit (Homo sapiens) (UniProt P78527); experiment: Inhibition of DNAPK in human SKCO1 cells at 1 uM after 4 hrs using biotin labeled EHPFLVKGGEDLR probe by mass-spectrometric analysis relative to control; assay type: cell-based
# [3] = target: Interferon-induced, double-stranded RNA-activated protein kinase (Homo sapiens) (UniProt P19525); experiment: Inhibition of PKR in human SKCO1 cells at 1 uM after 4 hrs using biotin labeled DLKPSNIFLVDTK probe by mass-spectrometric analysis relative to control; assay type: cell-based
# Method in brief: (§1)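 Live SK-CO-1 cells exposed to compound at 1 μM or DMSO for 4 h (KiNativ). Lysates then labeled with lysine-reactive ATP/ADP-biotin probe, and probe-labeled kinase peptides quantified by mass spectrometry. Percent inhibition of probe-dependent recovery calculated relative to DMSO-treated cells.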
# [4] = target: Wee1-like protein kinase (Homo sapiens) (UniProt P30291); experiment: Inhibition of Wee1 in human SKCO1 cells at 1 uM after 4 hrs using biotin labeled YIHSMSLVHMDIKPSNIFISR probe by mass-spectrometric analysis relative to control; assay type: cell-based
# Method in brief: (§2)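 Live SK-CO-1 cells treated 4 h at 1 μM (DMSO control); cells lysed and lysates labeled with lysine-reactive ATP/ADP-biotin probe (KiNativ); probe-labeled kinase peptides quantified by mass spectrometry; inhibition expressed as percent reduction in probe-dependent recovery versus DMSO-treated cells.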
# [5] = target: Serine/threonine-protein kinase Nek7 (Homo sapiens) (UniProt Q8TDX7); experiment: Inhibition of NEK7 in human SKCO1 cells at 1 uM after 4 hrs using biotin labeled DIKPANVFITATGVVK probe by mass-spectrometric analysis relative to control; assay type: cell-based
# [6] = target: Tyrosine-protein kinase JAK1 (Homo sapiens) (UniProt P23458); experiment: Inhibition of JAK1 domain1 in human SKCO1 cells at 1 uM after 4 hrs using biotin labeled QLASALSYLEDKDLVHGNVCTKNLLLAR probe by mass-spectrometric analysis relative to control; assay type: cell-based
# [7] = target: Bone morphogenetic protein receptor type-1A (Homo sapiens) (UniProt P36894); experiment: Inhibition of BMPR1A in human SKCO1 cells at 1 uM after 4 hrs using biotin labeled SKNILIK probe by mass-spectrometric analysis relative to control; assay type: cell-based
# [8] = target: Cyclin-dependent kinase 18 (Homo sapiens) (UniProt Q07002); experiment: Inhibition of PCTAIRE3 in human SKCO1 cells at 1 uM after 4 hrs using biotin labeled SKLTENLVALKEIR probe by mass-spectrometric analysis relative to control; assay type: cell-based; method in brief: as §1
# [9] = target: Serine/threonine-protein kinase MARK2 (Homo sapiens) (UniProt Q7KZI7); experiment: Inhibition of MARK2 in human SKCO1 cells at 1 uM after 4 hrs using biotin labeled DLKAENLLLDADMNIK probe by mass-spectrometric analysis relative to control; assay type: cell-based
# [10] = target: Serine/threonine-protein kinase Chk2 (Homo sapiens) (UniProt O96017); experiment: Inhibition of CHK2 in human SKCO1 cells at 1 uM after 4 hrs using biotin labeled DLKPENVLLSSQEEDCLIK probe by mass-spectrometric analysis relative to control; assay type: cell-based
# [11] = target: Dual specificity mitogen-activated protein kinase kinase 1 (Homo sapiens) (UniProt Q02750); experiment: Inhibition of MAP2K1 in human SKCO1 cells at 1 uM after 4 hrs using biotin labeled KLIHLEIKPAIR probe by mass-spectrometric analysis relative to control; assay type: cell-based; conditions: pooled result: one value given for 2 cell lines, strains, targets or settings
# [12] = target: Ribosomal protein S6 kinase beta-2 (Homo sapiens) (UniProt Q9UBS0); experiment: Inhibition of p70S6Kb in human SKCO1 cells at 1 uM after 4 hrs using biotin labeled DLKPENIMLSSQGHIK probe by mass-spectrometric analysis relative to control; assay type: cell-based; method in brief: as §1
# [13] = target: Interleukin-1 receptor-associated kinase 1 (Homo sapiens) (UniProt P51617); experiment: Inhibition of IRAK1 in human SKCO1 cells at 1 uM after 4 hrs using biotin labeled AIQFLHQDSPSLIHGDIKSSNVLLDER probe by mass-spectrometric analysis relative to control; assay type: cell-based
# [14] = target: Cyclin-dependent kinase 18 (Homo sapiens) (UniProt Q07002); experiment: Inhibition of PCTAIRE3 in human SKCO1 cells at 1 uM after 4 hrs using biotin labeled DLKPQNLLINER probe by mass-spectrometric analysis relative to control; assay type: cell-based; method in brief: as §1
# [15] = target: Mitogen-activated protein kinase kinase kinase 20 (Homo sapiens) (UniProt Q9NYL2); experiment: Inhibition of ZAK in human SKCO1 cells at 1 uM after 4 hrs using biotin labeled WISQDKEVAVKK probe by mass-spectrometric analysis relative to control; assay type: cell-based; method in brief: as §1
# [16] = target: Aurora kinase A (Homo sapiens) (UniProt O14965); experiment: Inhibition of AurA in human SKCO1 cells at 1 uM after 4 hrs using biotin labeled DIKPENLLLGSAGELK probe by mass-spectrometric analysis relative to control
# [17] = target: Serine/threonine-protein kinase/endoribonuclease IRE2 (Homo sapiens) (UniProt Q76MJ5); experiment: Inhibition of IRE2 in human SKCO1 cells at 1 uM after 4 hrs using biotin labeled DLKPGNILITGPDSQGLGR probe by mass-spectrometric analysis relative to control; assay type: cell-based
# [18] = target: Dual specificity mitogen-activated protein kinase kinase 2 (Homo sapiens) (UniProt P36507); experiment: Inhibition of MAP2K2 in human SKCO1 cells at 1 uM after 4 hrs using biotin labeled DVKPSNILVNSR probe by mass-spectrometric analysis relative to control; assay type: cell-based; method in brief: as §2
# [19] = target: Tyrosine-protein kinase CSK (Homo sapiens) (UniProt P41240); experiment: Inhibition of CSK in human SKCO1 cells at 1 uM after 4 hrs using biotin labeled VSDFGLTKEASSTQDTGKLPVK probe by mass-spectrometric analysis relative to control; assay type: cell-based
# [20] = target: T1, EKC/KEOPS complex subunit TP53RK (Homo sapiens) (UniProt Q96S44); experiment: Inhibition of PRPK in human SKCO1 cells at 1 uM after 4 hrs using biotin labeled FLSGLELVKQGAEAR probe by mass-spectrometric analysis relative to control; assay type: cell-based; method in brief: as §1
# T1 sequence (whole entry): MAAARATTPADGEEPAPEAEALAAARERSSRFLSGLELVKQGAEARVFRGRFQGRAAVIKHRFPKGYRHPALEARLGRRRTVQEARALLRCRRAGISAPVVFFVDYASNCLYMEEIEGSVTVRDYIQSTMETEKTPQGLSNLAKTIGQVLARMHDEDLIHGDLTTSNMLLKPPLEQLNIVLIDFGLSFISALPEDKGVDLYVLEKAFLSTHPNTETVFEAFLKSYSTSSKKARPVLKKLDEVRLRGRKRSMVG
# [21] = target: Mitogen-activated protein kinase kinase kinase kinase 5 (Homo sapiens) (UniProt Q9Y4K4); experiment: Inhibition of KHS1 in human SKCO1 cells at 1 uM after 4 hrs using biotin labeled NVHTGELAAVKIIK probe by mass-spectrometric analysis relative to control; assay type: cell-based
# [22] = target: Mitogen-activated protein kinase 1 (Homo sapiens) (UniProt P28482); experiment: Inhibition of Erk2 in human SKCO1 cells at 1 uM after 4 hrs using biotin labeled DLKPSNLLLNTTCDLK probe by mass-spectrometric analysis relative to control; assay type: cell-based
# Sequence of Dual specificity mitogen-activated protein kinase kinase 1 (Homo sapiens) (Q02750 whole entry): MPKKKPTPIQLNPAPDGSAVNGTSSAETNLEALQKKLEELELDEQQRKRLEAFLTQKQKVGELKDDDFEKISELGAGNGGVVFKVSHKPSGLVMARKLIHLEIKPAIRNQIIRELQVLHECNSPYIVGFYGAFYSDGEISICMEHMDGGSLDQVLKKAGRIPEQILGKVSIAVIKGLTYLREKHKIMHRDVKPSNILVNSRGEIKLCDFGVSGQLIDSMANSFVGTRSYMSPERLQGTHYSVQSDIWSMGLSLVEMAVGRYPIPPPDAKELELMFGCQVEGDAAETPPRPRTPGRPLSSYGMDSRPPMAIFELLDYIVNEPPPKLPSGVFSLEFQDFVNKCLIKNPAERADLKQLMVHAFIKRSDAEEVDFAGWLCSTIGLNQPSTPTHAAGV
# Sequence of Aurora kinase A (Homo sapiens) (O14965 whole entry, looked up): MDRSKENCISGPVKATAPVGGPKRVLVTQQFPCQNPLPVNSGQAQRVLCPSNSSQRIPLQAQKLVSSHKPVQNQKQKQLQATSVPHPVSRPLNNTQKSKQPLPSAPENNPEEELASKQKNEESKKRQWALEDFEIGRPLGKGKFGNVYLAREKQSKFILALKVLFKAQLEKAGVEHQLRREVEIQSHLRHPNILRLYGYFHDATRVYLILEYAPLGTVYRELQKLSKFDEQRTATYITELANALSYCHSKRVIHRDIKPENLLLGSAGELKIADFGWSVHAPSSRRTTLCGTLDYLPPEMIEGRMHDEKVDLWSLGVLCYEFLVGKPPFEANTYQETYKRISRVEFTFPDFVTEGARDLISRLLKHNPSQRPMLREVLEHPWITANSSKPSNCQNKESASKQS
# Sequence of Cyclin-dependent kinase 18 (Homo sapiens) (Q07002 whole entry): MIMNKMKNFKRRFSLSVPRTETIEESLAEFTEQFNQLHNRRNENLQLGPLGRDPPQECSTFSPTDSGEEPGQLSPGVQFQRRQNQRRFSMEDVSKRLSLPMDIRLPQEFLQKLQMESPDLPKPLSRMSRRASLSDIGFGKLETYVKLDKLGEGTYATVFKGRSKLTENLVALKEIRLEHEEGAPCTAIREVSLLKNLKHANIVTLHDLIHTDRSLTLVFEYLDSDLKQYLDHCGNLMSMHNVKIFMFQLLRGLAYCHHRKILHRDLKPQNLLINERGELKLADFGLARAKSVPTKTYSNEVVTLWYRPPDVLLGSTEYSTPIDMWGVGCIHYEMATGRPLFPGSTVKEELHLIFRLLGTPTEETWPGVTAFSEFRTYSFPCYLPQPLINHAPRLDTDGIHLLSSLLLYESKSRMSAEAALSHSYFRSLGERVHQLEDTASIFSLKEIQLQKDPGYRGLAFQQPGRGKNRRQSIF
# Sequence of Interleukin-1 receptor-associated kinase 1 (Homo sapiens) (P51617 whole entry, looked up): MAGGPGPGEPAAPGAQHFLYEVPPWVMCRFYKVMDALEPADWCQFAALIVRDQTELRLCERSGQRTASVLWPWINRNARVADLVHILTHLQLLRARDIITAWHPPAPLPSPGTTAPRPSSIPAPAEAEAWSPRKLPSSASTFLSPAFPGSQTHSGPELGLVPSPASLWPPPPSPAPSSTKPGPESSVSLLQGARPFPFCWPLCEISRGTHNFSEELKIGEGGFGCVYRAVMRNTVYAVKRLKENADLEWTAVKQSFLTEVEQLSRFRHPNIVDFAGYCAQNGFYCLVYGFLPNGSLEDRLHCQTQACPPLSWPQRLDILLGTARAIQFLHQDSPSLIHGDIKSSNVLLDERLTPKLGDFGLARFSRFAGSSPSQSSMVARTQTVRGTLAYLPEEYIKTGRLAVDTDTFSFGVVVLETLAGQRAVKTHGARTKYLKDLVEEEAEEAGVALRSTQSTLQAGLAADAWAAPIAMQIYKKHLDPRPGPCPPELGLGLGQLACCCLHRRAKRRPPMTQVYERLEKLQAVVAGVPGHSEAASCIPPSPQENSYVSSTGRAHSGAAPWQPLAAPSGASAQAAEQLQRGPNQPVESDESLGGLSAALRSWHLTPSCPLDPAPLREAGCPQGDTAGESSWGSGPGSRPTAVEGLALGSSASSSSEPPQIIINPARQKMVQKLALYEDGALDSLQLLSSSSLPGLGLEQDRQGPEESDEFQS
# Sequence of Tyrosine-protein kinase CSK (Homo sapiens) (P41240 2-450 limits assumed): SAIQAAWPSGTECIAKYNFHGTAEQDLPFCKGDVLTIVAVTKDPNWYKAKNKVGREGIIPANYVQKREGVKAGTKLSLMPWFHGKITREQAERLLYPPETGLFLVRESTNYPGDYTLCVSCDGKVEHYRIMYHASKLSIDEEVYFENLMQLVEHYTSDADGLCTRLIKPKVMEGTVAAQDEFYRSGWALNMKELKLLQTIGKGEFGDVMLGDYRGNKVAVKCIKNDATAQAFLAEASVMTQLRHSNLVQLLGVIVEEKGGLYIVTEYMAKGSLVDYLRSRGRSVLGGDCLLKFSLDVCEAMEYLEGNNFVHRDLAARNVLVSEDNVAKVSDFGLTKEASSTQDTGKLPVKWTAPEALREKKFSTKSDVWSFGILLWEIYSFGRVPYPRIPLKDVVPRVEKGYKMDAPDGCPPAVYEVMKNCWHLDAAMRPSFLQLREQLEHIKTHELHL
# Sequence of Ribosomal protein S6 kinase beta-2 (Homo sapiens) (Q9UBS0 whole entry): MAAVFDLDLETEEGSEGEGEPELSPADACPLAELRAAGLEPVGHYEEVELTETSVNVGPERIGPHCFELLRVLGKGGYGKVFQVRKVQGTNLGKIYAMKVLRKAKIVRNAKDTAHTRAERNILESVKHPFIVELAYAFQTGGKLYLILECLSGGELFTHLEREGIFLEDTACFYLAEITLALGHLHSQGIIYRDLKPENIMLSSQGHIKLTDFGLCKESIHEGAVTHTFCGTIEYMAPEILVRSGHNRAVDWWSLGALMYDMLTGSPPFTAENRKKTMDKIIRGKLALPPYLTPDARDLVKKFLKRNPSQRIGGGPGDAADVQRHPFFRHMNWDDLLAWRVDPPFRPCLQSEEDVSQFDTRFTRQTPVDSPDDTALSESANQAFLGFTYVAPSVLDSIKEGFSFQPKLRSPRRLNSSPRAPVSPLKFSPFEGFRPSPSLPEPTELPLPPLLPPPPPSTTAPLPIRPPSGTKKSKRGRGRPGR
# Sequence of Serine/threonine-protein kinase MARK2 (Homo sapiens) (Q7KZI7 whole entry): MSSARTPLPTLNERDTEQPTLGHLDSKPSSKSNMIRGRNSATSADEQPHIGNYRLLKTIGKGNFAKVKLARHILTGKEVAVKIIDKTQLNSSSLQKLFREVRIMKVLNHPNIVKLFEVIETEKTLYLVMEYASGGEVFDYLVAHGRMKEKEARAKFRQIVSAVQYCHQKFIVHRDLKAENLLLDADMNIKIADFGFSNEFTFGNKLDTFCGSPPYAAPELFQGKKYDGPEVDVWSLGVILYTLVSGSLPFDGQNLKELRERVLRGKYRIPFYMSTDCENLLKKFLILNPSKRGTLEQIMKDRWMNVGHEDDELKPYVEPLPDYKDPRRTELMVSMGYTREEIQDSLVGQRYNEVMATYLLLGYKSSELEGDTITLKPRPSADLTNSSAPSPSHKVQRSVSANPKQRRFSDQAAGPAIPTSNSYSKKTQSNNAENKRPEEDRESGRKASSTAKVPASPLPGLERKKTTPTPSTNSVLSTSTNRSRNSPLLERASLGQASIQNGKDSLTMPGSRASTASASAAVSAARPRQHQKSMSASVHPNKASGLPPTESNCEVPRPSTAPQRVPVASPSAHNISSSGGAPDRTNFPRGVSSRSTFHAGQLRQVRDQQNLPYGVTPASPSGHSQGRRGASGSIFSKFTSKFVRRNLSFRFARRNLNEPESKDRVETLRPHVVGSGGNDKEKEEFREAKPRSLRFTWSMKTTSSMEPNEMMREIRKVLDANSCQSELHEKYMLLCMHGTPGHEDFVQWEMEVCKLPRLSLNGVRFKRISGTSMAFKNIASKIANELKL
# Sequence of Mitogen-activated protein kinase kinase kinase 20 (Homo sapiens) (Q9NYL2 2-800 limits assumed): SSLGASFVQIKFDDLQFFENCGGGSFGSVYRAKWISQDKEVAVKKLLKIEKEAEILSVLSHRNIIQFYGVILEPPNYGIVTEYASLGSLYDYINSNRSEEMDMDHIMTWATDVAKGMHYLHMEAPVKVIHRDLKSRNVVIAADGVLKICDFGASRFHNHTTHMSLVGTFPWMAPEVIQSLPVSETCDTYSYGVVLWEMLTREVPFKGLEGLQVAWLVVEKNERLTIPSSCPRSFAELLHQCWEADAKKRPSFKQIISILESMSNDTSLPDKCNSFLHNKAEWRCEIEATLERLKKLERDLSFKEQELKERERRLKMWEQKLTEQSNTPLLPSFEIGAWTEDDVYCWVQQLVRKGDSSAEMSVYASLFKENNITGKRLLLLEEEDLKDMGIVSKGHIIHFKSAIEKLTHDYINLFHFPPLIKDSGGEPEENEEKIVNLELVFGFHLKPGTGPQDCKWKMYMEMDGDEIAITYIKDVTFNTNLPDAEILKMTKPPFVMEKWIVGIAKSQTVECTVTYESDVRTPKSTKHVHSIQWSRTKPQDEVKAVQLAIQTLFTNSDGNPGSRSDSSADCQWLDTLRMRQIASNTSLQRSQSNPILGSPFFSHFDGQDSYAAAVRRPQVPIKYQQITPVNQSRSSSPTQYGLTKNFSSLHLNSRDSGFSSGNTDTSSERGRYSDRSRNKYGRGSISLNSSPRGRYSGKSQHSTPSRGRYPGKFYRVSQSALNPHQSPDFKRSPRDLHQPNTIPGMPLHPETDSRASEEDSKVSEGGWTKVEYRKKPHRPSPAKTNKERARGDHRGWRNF
# Sequence of Serine/threonine-protein kinase Nek7 (Homo sapiens) (Q8TDX7 whole entry, looked up, the tested form may be a part): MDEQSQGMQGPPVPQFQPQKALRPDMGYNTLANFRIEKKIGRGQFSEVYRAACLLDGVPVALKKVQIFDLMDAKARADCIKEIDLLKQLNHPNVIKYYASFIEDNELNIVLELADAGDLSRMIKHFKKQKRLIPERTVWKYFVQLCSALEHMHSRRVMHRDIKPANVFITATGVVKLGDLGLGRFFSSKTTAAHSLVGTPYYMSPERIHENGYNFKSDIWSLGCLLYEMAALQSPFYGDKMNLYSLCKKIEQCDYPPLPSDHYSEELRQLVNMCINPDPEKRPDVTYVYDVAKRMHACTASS
SMILES,inhibition [1] [%],inhibition [2] [%],inhibition [3] [%],inhibition [4] [%],inhibition [5] [%],inhibition [6] [%],inhibition [7] [%],inhibition [8] [%],inhibition [9] [%],inhibition [10] [%],inhibition [11] [%],inhibition [12] [%],inhibition [13] [%],inhibition [14] [%],inhibition [15] [%],inhibition [16] [%],inhibition [17] [%],inhibition [18] [%],inhibition [19] [%],inhibition [20] [%],further results
COc1cc(O)c2c(c1)/C=C/C[C@H](O)[C@H](O)C(=O)/C=C\C[C@H](C)OC2=O,-9.6,21.7,-6.6,3,4.9,21.6,73.1,21.2,3.6,12.6,85.3,54.6,-6,-6.3,87.5,56.3,21.4,95,-1.8,46.7,
C=CC(=O)Nc1ccccc1Nc1nc(Nc2ccc(N3CCN(C)CC3)cc2)ncc1Cl,39.2,0.5,2.6,79,,64.7,28,3.7,-7.2,8.5,62.7,3.3,38.2,-3.2,26,89.1,6.9,,-0.8,42.1,inhibition [21]: 14.8%; inhibition [22]: 42.6%
C=CC(=O)Nc1ccccc1Oc1nc(Nc2cnn(CCOC)c2)ncc1Cl,,16.2,2.5,,-0.4,,19.9,21.9,-8.4,-6.3,13.9,-1.5,-4.5,-5.9,-9.2,48.4,,7.9,5.2,46.6,inhibition [21]: -4.6%; inhibition [22]: 55.7%
